The source made the active and inactive calls.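 Rule for the calls: active = compound raising or lowering KCNQ1 potassium channel current, with its KCNE1 partner, at some dose, giving a dose response curve; inactive = no effect at any dose or no curve.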
Each compound was assayed against Potassium voltage-gated channel subfamily KQT member 1 (Homo sapiens) + Potassium voltage-gated channel subfamily E member 1 (Homo sapiens) (UniProt P15382+P51787) (assay: KCNQ1/KCNE1 channel modulation by KCNQ2 openers, dose response, selectivity assay for KCNQ2 activator project, Tl flux, KCNQ1/E1-expressing cells (AID 504418)). Settings: FluxOR thallium flux; series mostly up to 30 µM.
Method in brief: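 Material: CHO-KCNQ1/KCNE1 cells | Probe or stimulus: Depolarizing potassium plus thallium sulfate stimulus, 12.5 mM each (5x stock) | Incubation: FluxOR dye loading 90 min, compound exposure 20 min, room temperature | Detection: Kinetic FluxOR thallium-flux fluorescence, 110 s reading after stimulus | Read-out: Peak-to-trough fluorescence change over baseline, percent versus vehicle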

Chain of Potassium voltage-gated channel subfamily KQT member 1 (Homo sapiens) + Potassium voltage-gated channel subfamily E member 1 (Homo sapiens) (O88943 whole entry, looked up): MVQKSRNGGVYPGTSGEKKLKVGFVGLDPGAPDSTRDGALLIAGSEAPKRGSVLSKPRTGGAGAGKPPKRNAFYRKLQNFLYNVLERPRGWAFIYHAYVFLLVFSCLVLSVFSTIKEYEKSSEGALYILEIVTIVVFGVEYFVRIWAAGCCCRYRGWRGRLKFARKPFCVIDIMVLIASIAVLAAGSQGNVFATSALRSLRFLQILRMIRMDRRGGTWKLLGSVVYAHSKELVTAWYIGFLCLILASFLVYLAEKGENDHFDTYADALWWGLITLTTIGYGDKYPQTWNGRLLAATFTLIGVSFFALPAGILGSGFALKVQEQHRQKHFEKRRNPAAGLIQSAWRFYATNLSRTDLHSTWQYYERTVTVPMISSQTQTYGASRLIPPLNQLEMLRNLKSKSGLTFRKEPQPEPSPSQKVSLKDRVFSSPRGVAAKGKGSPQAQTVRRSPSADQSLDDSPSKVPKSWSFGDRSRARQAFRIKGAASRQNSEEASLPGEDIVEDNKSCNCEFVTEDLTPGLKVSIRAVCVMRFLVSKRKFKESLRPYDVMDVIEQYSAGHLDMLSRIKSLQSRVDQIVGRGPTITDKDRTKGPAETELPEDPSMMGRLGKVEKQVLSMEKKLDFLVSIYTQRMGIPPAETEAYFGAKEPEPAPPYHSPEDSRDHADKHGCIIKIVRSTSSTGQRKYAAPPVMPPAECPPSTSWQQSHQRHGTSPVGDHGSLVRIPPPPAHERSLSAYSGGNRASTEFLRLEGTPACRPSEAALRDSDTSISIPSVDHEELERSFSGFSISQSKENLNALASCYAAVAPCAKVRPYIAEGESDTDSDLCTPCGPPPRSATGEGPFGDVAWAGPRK
Chain of Potassium voltage-gated channel subfamily KQT member 1 (Homo sapiens) + Potassium voltage-gated channel subfamily E member 1 (Homo sapiens) (P51787 whole entry, looked up): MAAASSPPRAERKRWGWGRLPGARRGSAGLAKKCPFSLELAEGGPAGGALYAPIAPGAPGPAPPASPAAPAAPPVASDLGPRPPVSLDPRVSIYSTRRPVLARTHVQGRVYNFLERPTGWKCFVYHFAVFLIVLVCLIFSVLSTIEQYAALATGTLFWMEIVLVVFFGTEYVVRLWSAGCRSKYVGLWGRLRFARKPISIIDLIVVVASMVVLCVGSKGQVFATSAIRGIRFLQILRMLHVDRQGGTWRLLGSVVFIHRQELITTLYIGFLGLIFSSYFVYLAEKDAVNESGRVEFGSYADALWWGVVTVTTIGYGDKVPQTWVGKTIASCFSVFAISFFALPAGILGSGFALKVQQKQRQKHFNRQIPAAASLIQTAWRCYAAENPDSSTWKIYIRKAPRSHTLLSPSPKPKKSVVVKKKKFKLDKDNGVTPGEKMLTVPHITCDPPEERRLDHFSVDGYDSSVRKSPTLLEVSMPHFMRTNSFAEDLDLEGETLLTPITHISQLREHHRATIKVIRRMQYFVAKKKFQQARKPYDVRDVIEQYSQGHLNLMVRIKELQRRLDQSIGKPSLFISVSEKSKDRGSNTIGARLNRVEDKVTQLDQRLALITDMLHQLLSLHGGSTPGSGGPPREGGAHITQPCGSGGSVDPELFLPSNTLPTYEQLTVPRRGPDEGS

outcome, inactive:
CCCCC(=O)Nc1c(C)cc(C)cc1Cl
Cc1cc(C)c(NC(=O)C2CC3CCC2C3)c(C)c1 (stereo not given)
Cc1ccc(C)c(NC(=O)C2CC3CCC2C3)c1 (stereo not given)
Cc1cc(C)c(NC(=O)CC(C)(C)C)c(Cl)c1
Cc1cccc(C)c1NC(=O)C1CC2CCC1C2 (stereo not given)
